# Source: PubChem BioAssay (The Scripps Research Institute Molecular Screening Center)
# CHO parental Ca: counter-screen for OX1R antagonists: effect in parental CHO cells | parental CHO-K1, ATP-induced calcium, Fluo-8 fluorescence | inhibition, % at 5.6 µM | 0.63% of 330,000 active;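 active means inhibition above that plate's mean sample inhibition plus 3 SD, cut at about 26% in these data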
#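 Material: Parental CHO cells | Reagent: ATP | Compound dosing: Single nominal dose of 5.6 µM per compound | Detection: Intracellular calcium via Fluo-8 no-wash fluorescent dye | Read-out: % inhibition of ATP-induced calcium mobilization | Benchmarks: Low control ATP plus DMSO, high control DMSO only | Replicates: Singlicate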
# OX1R antag-1: antagonists of human orexin 1 receptor. O43613. CHO/OX1R cells, Fluo-8 calcium fluorescence, orexin A. inhibition, % at 5 µM. 0.43% of 330,000 active;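 active means inhibition above its plate's threshold, mean inhibition of all tested compounds on the plate plus 3 SD, cut at about 37% in these data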
# Target sequence (O43613 whole entry, looked up): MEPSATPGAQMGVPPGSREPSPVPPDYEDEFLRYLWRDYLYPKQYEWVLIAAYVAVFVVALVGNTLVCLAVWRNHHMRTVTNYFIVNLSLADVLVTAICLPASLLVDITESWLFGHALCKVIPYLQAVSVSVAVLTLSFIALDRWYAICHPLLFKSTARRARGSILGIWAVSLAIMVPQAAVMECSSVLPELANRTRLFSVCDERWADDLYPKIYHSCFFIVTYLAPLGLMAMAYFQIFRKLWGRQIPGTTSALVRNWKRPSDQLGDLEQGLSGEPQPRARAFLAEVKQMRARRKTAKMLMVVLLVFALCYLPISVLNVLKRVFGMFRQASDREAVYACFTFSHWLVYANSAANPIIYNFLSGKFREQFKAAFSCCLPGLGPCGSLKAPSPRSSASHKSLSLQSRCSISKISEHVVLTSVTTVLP
# OX1R antag-2: antagonists of human orexin 1 receptor (OX1R); OX1R-expressing cells, FRET antagonist read-out; AID 485270; O43613; 1.8% of 330,000 active; inhibition, % at 6.6 µM; in the data active means inhibition mostly above about 38%, no sharp cut-off; inactive means mostly below about 40%
# CHO-K1 Ca antag: nonselective inhibitor or artifact in parental CHO-K1 cells. ATP-induced calcium, Fluo-8 fluorescence. inhibition, % at 3 µM. 0.6% of 360,000 active. AID 602250;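 active means inhibition above a per-plate cutoff, the plate's mean sample inhibition plus 3 SD, cut at about 24% in these data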
# M1 PAM parental: counter-screen for M1 PAMs: effect in parental CHO-K1 cells; ATP EC20, Fluo-8 calcium fluorescence; 0% at ATP EC20, 100% at ATP max; AID 602247; 0.02% of 360,000 active; activation, % at 3 µM;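 active means activation above the run cutoff, the mean activation of all test compounds plus 3 SD, cut at about 40% in these data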;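 further: peak over basal fluorescence ratio in a 140 s read after ATP addition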
# CHO-K1 Ca ag: nonselective activator or artifact in parental CHO-K1 cells | 0.48% of 360,000 active | AID 602248 | activation, % at 3 µM | Fluo-8 calcium fluorescence; scaled to maximal ATP response, vehicle zero; in the data active means activation above about 15%;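 further: untransfected CHO-K1 host cells lacking M1 receptor as counterscreen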
# Numbers stand for hits; - = inactive; . = no result shown. This is a sample that favours compounds with a hit; in the whole collection about 2.9% have one here.
SMILES,CHO parental Ca,OX1R antag-1,OX1R antag-2,CHO-K1 Ca antag,M1 PAM parental,CHO-K1 Ca ag
O=C(Cc1ccccc1)Nc1scc(-c2ccccc2)c1C(=O)N1CCOCC1,-,-,-,-,-,-
CCOC(=O)c1ccccc1NC(=O)COC(=O)C(CC)Oc1ccccc1 (stereo not drawn),.,.,.,-,-,-
CN(CC(=O)Nc1ccc(F)cc1)C(=O)C1CCCC1,-,-,-,-,-,-
COc1cccc(NC(=O)Nc2ccc(C)c(Cl)c2)c1,90.1,38.5,-,-,-,-
Cc1ccc2c(c1)c1c3n2CC(=C2C(=O)OC(C)(C)OC2=O)NC3CCC1 (stereo not drawn),-,-,43,-,-,-
O=C(Cc1ccc(Cl)cc1Cl)Nc1ccncc1Cl,31,-,-,-,-,-
CC(C)OCCCNc1nc(-c2ccccc2)nc2ccccc12,-,-,51.5,-,-,-
Cc1noc(C)c1C(=O)OCC(=O)C12CC3CC(CC(C3)C1)C2,-,-,-,-,-,-
CCN(c1ccc(OC)cc1)S(=O)(=O)c1csc(C(=O)N2CCCC2)c1,-,-,-,-,-,-
C=CCNc1nc(Nc2ccc([N+](=O)[O-])cc2)nc(OC)n1,-,-,-,29,-,-
N#Cc1c(-c2cccs2)cc(-c2cccnc2)nc1N,-,-,46.3,-,-,-
O=C(COC(=O)CNC(=O)c1ccc(Cl)c([N+](=O)[O-])c1)NC(=O)c1ccccc1,-,-,51,-,-,-
CCCCCCCCCCCCCCCC[n+]1cccc2ccccc21,89.4,63.3,-,-,-,-
Cc1cc(C)cc(NS(=O)(=O)c2cnc(Cl)c(Cl)c2)c1,95,52,-,-,-,-
COc1ccc2oc3ccc(OC)cc3c(=O)c2c1,-,-,62,-,-,-
COc1cc(OC)cc(C(=O)N(Cc2cc3cc(C)ccc3[nH]c2=O)C(C)C)c1,-,-,-,-,-,-
N#CCOC(=O)c1cc(S(=O)(=O)N2CCCCC2)ccc1N1CCOCC1,-,-,-,-,-,-
O=C1c2ccccc2C(=O)C1c1ccnc2ccccc12,-,-,68.7,-,-,-
CCOC(=O)c1cc(OC)c2cccc(CN3CCC(C)(C(=O)NCCOC)C3)c2c1 (stereo not drawn),.,.,.,-,-,-
O=C(OCC(=O)N(CCc1ccccc1)Cc1ccccc1)c1ccccc1NCCO,-,-,-,-,-,-
CCCCC(=O)Nc1ncc(S(=O)(=O)c2ccc([N+](=O)[O-])cc2)s1,-,-,-,-,-,-
CN(CCC(=O)Nc1ccc(Cl)cc1)Cc1ccccc1,-,-,-,-,-,-
O=[N+]([O-])c1ccc(O)c2cccnc12,-,-,66,-,-,-
CCOC(=O)c1c(NC(=O)C(C)N2CCN(C(=O)c3ccco3)CC2)sc2c1CCCC2 (stereo not drawn),59.8,65.8,-,-,-,-
Cc1ccc(S(=O)(=O)NC(C)(C)CSc2nnc(Nc3ccccc3)s2)cc1,53,50,-,-,-,-
N#CC1=C(N)Oc2cc(O)c(Cl)cc2C1c1cccnc1 (stereo not drawn),.,.,.,-,-,-
Cc1cc(C(=O)NNC(=O)COc2ccccc2Cl)n[nH]1,-,-,-,-,-,-
O=C1c2ccccc2C(=O)c2[nH]cnc21,.,.,.,-,-,-
CC(=O)c1cccc(NS(=O)(=O)c2ccc(-c3cnc(C4CC4)o3)cc2)c1,50,-,-,-,-,16
